Laboratory results reported in ChEMBL document CHEMBL4346709, “Design and Optimization Leading to an Orally Active TTK Protein Kinase Inhibitor with Robust Single Agent Efficacy” (J Med Chem, 2019).

Molecular target: Mitogen-activated protein kinase 8 (Homo sapiens, UniProt P45983)
Test: Inhibition of recombinant human full length His-tagged JNK1 expressed in baculovirus expression system at 3 uM by Z'-LYTE assay relative to control
Method in brief: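 Kinase selectivity panel: single-point assessment at 3 µM, n=1.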

Mitogen-activated protein kinase 8, sequence (P45983 whole entry): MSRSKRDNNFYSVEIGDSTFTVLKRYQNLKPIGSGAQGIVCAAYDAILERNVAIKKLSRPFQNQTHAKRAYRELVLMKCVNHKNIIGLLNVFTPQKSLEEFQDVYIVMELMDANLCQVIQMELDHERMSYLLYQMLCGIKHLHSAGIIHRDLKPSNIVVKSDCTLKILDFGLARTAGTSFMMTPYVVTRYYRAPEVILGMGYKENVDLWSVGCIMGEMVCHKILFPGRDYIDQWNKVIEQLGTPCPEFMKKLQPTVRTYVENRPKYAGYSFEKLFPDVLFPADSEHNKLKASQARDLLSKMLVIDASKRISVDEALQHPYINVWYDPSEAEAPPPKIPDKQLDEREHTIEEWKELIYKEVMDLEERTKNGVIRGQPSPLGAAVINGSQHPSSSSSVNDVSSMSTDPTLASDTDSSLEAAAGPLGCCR

For `C[C@@H](Oc1cc(C(=O)N(C)C)ccc1Nc1nc(O[C@H]2CC[C@@](C)(O)CC2)c2c(Cl)c[nH]c2n1)C(F)(F)F`, the inhibition was > 80%.
